For one molecule, inhibition in vivo, IC50 and inhibition results are on record in ChEMBL document CHEMBL4411287, “Discovery and optimization of a series of 3-substituted indazole derivatives as multi-target kinase inhibitors for the treatment of lung squamous cell carcinoma” (Eur J Med Chem, 2019).

In assay [1] the test system is NCI-H2286. Nature of the assay: Antitumor activity against human NCI-H2286 cells xenografted in SCID mouse assessed as tumor growth inhibition at 50 mg/kg, po qd for 10 consecutive days relative to control. The following applies: read-out: TGI. The assay is classed as functional. The method in brief: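 NCI-H2286 xenograft established by s.c. fragment implantation. At 100-150 mm³ mice were randomized (vehicle n=10, treated n=5) and given compound orally once daily for 10 days. Tumour volume = length×width²/2, measured twice weekly. TGI taken on the final day from change in volume relative to vehicle, with Student's t-test.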

The test system of assay [2] is NCI-H2286. Briefly: Antiproliferative activity against human NCI-H2286 cells harboring DDR2 mutation after 72 hrs by CCK8 assay. The assay is classed as functional, cell-based. Particulars: NCI-H2286, 72 h. The method in brief:
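Cells seeded at low density in growth medium and compounds added the next day. Incubated 72 h, then proliferation read by sulforhodamine B, MTT or CCK-8. IC50 obtained by four-parameter concentration-response curve fitting.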
A general note: Tetrazolium assays rely on reduction of a dye to a coloured formazan, in cell work by metabolically active cells.

The subject of assay [3] is T1, Discoidin domain-containing receptor 2 (Homo sapiens), Q16832 [I638F].
T1 sequence (whole entry): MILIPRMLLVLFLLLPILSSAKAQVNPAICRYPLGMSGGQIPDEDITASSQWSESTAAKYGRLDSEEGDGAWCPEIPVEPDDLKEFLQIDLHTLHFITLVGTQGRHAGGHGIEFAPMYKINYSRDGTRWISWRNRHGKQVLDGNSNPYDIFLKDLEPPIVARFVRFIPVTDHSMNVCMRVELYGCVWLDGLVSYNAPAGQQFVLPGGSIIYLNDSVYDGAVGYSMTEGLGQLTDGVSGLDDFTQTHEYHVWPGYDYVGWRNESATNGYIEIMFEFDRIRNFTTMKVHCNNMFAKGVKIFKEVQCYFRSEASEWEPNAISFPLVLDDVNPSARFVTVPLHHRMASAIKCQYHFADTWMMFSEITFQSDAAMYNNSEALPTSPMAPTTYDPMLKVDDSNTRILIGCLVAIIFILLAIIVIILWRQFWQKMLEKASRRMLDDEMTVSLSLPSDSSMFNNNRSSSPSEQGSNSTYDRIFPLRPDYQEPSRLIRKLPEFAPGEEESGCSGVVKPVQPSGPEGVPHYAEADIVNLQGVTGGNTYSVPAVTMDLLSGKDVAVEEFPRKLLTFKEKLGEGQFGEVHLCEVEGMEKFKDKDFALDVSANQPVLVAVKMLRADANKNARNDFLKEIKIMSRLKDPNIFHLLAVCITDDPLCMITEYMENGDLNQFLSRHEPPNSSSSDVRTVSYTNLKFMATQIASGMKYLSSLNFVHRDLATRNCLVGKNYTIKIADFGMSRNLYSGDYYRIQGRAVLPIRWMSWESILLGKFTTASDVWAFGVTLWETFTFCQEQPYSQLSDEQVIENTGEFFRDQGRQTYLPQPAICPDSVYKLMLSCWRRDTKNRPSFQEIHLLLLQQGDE
Particulars: NCI-H2286, 100 nM.

The source made the active and inactive calls. The rule behind the calls is not given here.

For orientation: IC50 means the midpoint of a concentration-inhibition curve. Low readings indicate inhibition by little substance, high ones a need for much substance. As for `Cc1nc(Nc2ncc(C(=O)Nc3c(C)cccc3Cl)s2)cc(N2CCN(CCO)CC2)n1` [DASATINIB], in the assay with NCI-H2286 [1], the inhibition in vivo at 50 mg/kg was found to be 50.9%. The IC50 in the assay with NCI-H2286 [2] amounted to 33.3 nM. Besides, the inhibition result in assay [3] is “Active”.
